Test results from ChEMBL document CHEMBL1126604, “Synthesis and antiviral activity of 5-thien-2-yl-2'-deoxyuridine analogues” (1993).
≈ marks a conversion by molar mass, not a printed value.

Tests used:
Assay type in all cases: functional
Human alphaherpesvirus 2 [1] = experiment: Minimum inhibitory concentration required to reduce herpes simplex virus-2 (HSV-2 (G)) virus-induced cytopathicity by 50%
Human alphaherpesvirus 3 [2] = experiment: Minimum inhibitory concentration required to reduce TK-VZV (YS/R) virus-induced cytopathicity by 50%
[3] = test system: Vesicular stomatitis virus; experiment: Minimum inhibitory concentration required to reduce VSV virus-induced cytopathicity by 50%
Human alphaherpesvirus 3 [4] = experiment: Minimum inhibitory concentration required to reduce Varicella-Zoster virus (VZV (Oka)) virus-induced cytopathicity by 50%
Cytomegalovirus [5] = experiment: Minimum inhibitory concentration required to reduce cytomegalo virus (CMV (AD-169)) virus-induced cytopathicity by 50%; conditions: Human betaherpesvirus 5
Human alphaherpesvirus 1 [6] = experiment: Minimum inhibitory concentration required to reduce herpes simplex virus-1 (HSV-1 (KOS)) virus-induced cytopathicity by 50%
Cell line [7] = experiment: Minimum concentration required to cause a microscopically detectable alteration of cell morphology; conditions: Homo sapiens
Method in brief: (§1)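 Cytotoxicity read as the minimum concentration causing a microscopically detectable alteration of normal cell morphology. Cells were human embryonic skin-muscle (E6SM) or human embryonic lung (HEL), seeded in 96-well plates.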

Vaccinia virus = experiment: Minimum inhibitory concentration required to reduce vaccinia virus (VV) virus-induced cytopathicity by 50%; conditions: Orthopoxvirus vaccinia
[8] = (§2) Minimum inhibitory concentration required to reduce virus-induced cell growth by 50%; conditions: Homo sapiens
Human alphaherpesvirus 1 [9] = experiment: Minimum inhibitory concentration required to reduce thymidine kinase deficient-HSV-1 (VMW 1837) virus-induced cytopathicity by 50%
Human alphaherpesvirus 1 [10] = experiment: Minimum inhibitory concentration required to reduce thymidine kinase deficient-HSV-1 (B2006) virus-induced cytopathicity by 50%
Cytomegalovirus [11] = experiment: Minimum inhibitory concentration required to reduce cytomegalo virus (CMV (Davis)) virus-induced cytopathicity by 50%; conditions: Human betaherpesvirus 5
Human alphaherpesvirus 3 [12] = experiment: Minimum inhibitory concentration required to reduce TK-VZV (07-1) virus-induced cytopathicity by 50%
Human alphaherpesvirus 2 [13] = experiment: Minimum inhibitory concentration required to reduce herpes simplex virus-2 (HSV-2 (196)) virus-induced cytopathicity by 50%
Human alphaherpesvirus 1 [14] = experiment: Minimum inhibitory concentration required to reduce herpes simplex virus-1 (HSV-1 (F)) virus-induced cytopathicity by 50%
Human alphaherpesvirus 1 [15] = experiment: Minimum inhibitory concentration required to reduce herpes simplex virus-1 (HSV-1 (McIntyre)) virus-induced cytopathicity by 50%
Human alphaherpesvirus 2 [16] = experiment: Minimum inhibitory concentration required to reduce herpes simplex virus-2 (HSV-2 (Lyons)) virus-induced cytopathicity by 50%
Mus musculus [17] = experiment: Survival of mice after intraperitoneal infection with HSV-1 (KOS) and oral administration of 25 mg/kg at day 0
Method in brief: (§3)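 Mice were infected intraperitoneally with HSV-1 (KOS), 10 mice per group. Drug was given by oral gavage once daily for 5 days, starting on the day of infection, at 25, 100 or 250 mg/kg per day. Vehicle was a 90:10 suspension of Sirupus Simplex and propylene glycol; the placebo group got the same syrup. Surviving mice were counted over 20 days.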

Mus musculus [18] = experiment: Survival of mice after intraperitoneal infection with HSV-1 (KOS) and oral administration of 100 mg/kg at day 0; method in brief: as §3
Mus musculus [19] = experiment: Survival of mice after intraperitoneal infection with HSV-1 (KOS) and oral administration of 100 mg/kg at day 12; method in brief: as §3
Mus musculus [20] = experiment: Survival of mice after intraperitoneal infection with HSV-1 (KOS) and oral administration of 25 mg/kg at day 20; method in brief: as §3
Mus musculus [21] = experiment: Survival of mice after intraperitoneal infection with HSV-1 (KOS) and oral administration of 250 mg/kg at day 20; method in brief: as §3
Mus musculus [22] = experiment: Survival of mice after intraperitoneal infection with HSV-1 (KOS) and oral administration of 100 mg/kg at day 3; method in brief: as §3
Mus musculus [23] = experiment: Survival of mice after intraperitoneal infection with HSV-1 (KOS) and oral administration of 250 mg/kg at day 6; method in brief: as §3
Mus musculus [24] = experiment: Survival of mice after intraperitoneal infection with HSV-1 (KOS) and oral administration of 100 mg/kg at day 20; method in brief: as §3
Mus musculus [25] = experiment: Survival of mice after intraperitoneal infection with HSV-1 (KOS) and oral administration of 25 mg/kg at day 9; method in brief: as §3
Mus musculus [26] = experiment: Survival of mice after intraperitoneal infection with HSV-1 (KOS) and oral administration of 250 mg/kg at day 9; method in brief: as §3
Mus musculus [27] = experiment: Survival of mice after intraperitoneal infection with HSV-1 (KOS) and oral administration of 100 mg/kg at day 9; method in brief: as §3
Mus musculus [28] = experiment: Survival of mice after intraperitoneal infection with HSV-1 (KOS) and oral administration of 25 mg/kg at day 12; method in brief: as §3
Mus musculus [29] = experiment: Survival of mice after intraperitoneal infection with HSV-1 (KOS) and oral administration of 25 mg/kg at day 3; method in brief: as §3
Mus musculus [30] = experiment: Survival of mice after intraperitoneal infection with HSV-1 (KOS) and oral administration of 100 mg/kg at day 6; method in brief: as §3
Mus musculus [31] = experiment: Survival of mice after intraperitoneal infection with HSV-1 (KOS) and oral administration of 250 mg/kg at day 0; method in brief: as §3
Mus musculus [32] = experiment: Survival of mice after intraperitoneal infection with HSV-1 (KOS) and oral administration of 250 mg/kg at day 3; method in brief: as §3
Mus musculus [33] = experiment: Survival of mice after intraperitoneal infection with HSV-1 (KOS) and oral administration of 250 mg/kg at day 12; method in brief: as §3
Mus musculus [34] = experiment: Survival of mice after intraperitoneal infection with HSV-1 (KOS) and oral administration of 25 mg/kg at day 6; method in brief: as §3
Cell line [35] = experiment: Minimum concentration required to cause a microscopically detectable alteration of human cells morphology; method in brief: as §1
Cell line [36] = experiment: as §2; conditions: Homo sapiens
Method in brief: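 Cytotoxicity was measured as inhibition of cell growth in E6SM or HEL cells seeded in 96-well plates.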

Structure (SMILES) | MIC (Human alphaherpesvirus 2 [1]) | MIC (Human alphaherpesvirus 3 [2]) | MIC [3] | MIC (Human alphaherpesvirus 3 [4]) | MIC (Cytomegalovirus [5]) | MIC (Human alphaherpesvirus 1 [6]) | MIC (Cell line [7]) | MIC (Vaccinia virus) | MIC [8] | MIC (Human alphaherpesvirus 1 [9]) | MIC (Human alphaherpesvirus 1 [10]) | MIC (Cytomegalovirus [11]) | MIC (Human alphaherpesvirus 3 [12]) | MIC (Human alphaherpesvirus 2 [13]) | MIC (Human alphaherpesvirus 1 [14]) | MIC (Human alphaherpesvirus 1 [15]) | MIC (Human alphaherpesvirus 2 [16]) | also measured
C[Si](C)(C)C#Cc1ccc(-c2cn([C@H]3C[C@H](O)[C@@H](CO)O3)c(=O)[nH]c2=O)s1 | > 40 µg/mL | 20 µg/mL (≈ 49.2 µM) | > 40 µg/mL | 0.2 µg/mL (≈ 0.492 µM) | > 10 µg/mL | 0.07 µg/mL (≈ 0.172 µM) | 100 µg/mL (≈ 246 µM) | > 40 µg/mL | 10 µg/mL (≈ 24.6 µM) | > 40 µg/mL | > 40 µg/mL | > 10 µg/mL | 21 µg/mL (≈ 51.7 µM) | – | – | – | – | –
O=c1[nH]c(=O)n([C@H]2C[C@H](O)[C@@H](CO)O2)cc1-c1ccsc1 | 70 µg/mL (≈ 226 µM) | 20 µg/mL (≈ 64.4 µM) | > 100 µg/mL | 1.5 µg/mL (≈ 4.83 µM) | > 40 µg/mL | 0.3 µg/mL (≈ 0.967 µM) | > 100 µg/mL | > 40 µg/mL | > 50 µg/mL | > 100 µg/mL | 150 µg/mL (≈ 483 µM) | > 40 µg/mL | 35 µg/mL (≈ 113 µM) | 100 µg/mL (≈ 322 µM) | 0.6 µg/mL (≈ 1.93 µM) | 0.04 µg/mL (≈ 0.129 µM) | 70 µg/mL (≈ 226 µM) | –
O=c1[nH]c(=O)n([C@H]2C[C@H](O)[C@@H](CO)O2)cc1-c1cccs1 | 50 µg/mL (≈ 161 µM) | 30 µg/mL (≈ 96.7 µM) | > 100 µg/mL | 3 µg/mL (≈ 9.67 µM) | 60 µg/mL (≈ 193 µM) | 1.5 µg/mL (≈ 4.83 µM) | 100 µg/mL (≈ 322 µM) | 20 µg/mL (≈ 64.4 µM) | 45 µg/mL (≈ 145 µM) | > 100 µg/mL | > 100 µg/mL | 40 µg/mL (≈ 129 µM) | 8 µg/mL (≈ 25.8 µM) | 50 µg/mL (≈ 161 µM) | 0.35 µg/mL (≈ 1.13 µM) | 0.3 µg/mL (≈ 0.967 µM) | 20 µg/mL (≈ 64.4 µM) | –
O=c1[nH]c(=O)n([C@H]2C[C@H](O)[C@@H](CO)O2)cc1/C=C/Br [BRIVUDINE] | 70 µg/mL (≈ 210 µM) | > 40 µg/mL | > 200 µg/mL | 0.004 µg/mL (≈ 0.012 µM) | – | 0.01 µg/mL (≈ 0.03 µM) | > 400 µg/mL | 0.2 µg/mL (≈ 0.6 µM) | > 50 µg/mL | 10 µg/mL (≈ 30 µM) | > 200 µg/mL | – | > 40 µg/mL | > 400 µg/mL | 0.02 µg/mL (≈ 0.06 µM) | 0.01 µg/mL (≈ 0.03 µM) | 70 µg/mL (≈ 210 µM) | No. of mice (Mus musculus [17]): 10; No. of mice (Mus musculus [18]): 10; No. of mice (Mus musculus [19]): 8; No. of mice (Mus musculus [20]): 3; No. of mice (Mus musculus [21]): 9; No. of mice (Mus musculus [22]): 9; No. of mice (Mus musculus [23]): 10; No. of mice (Mus musculus [24]): 7; No. of mice (Mus musculus [25]): 4; No. of mice (Mus musculus [26]): 10; No. of mice (Mus musculus [27]): 8; No. of mice (Mus musculus [28]): 3; No. of mice (Mus musculus [29]): 10; No. of mice (Mus musculus [30]): 9; No. of mice (Mus musculus [31]): 10; No. of mice (Mus musculus [32]): 10; No. of mice (Mus musculus [33]): 10; No. of mice (Mus musculus [34]): 10
O=c1[nH]c(=O)n([C@H]2C[C@H](O)[C@@H](CO)O2)cc1-c1ccno1 | 300 µg/mL (≈ 1020 µM) | 10 µg/mL (≈ 33.9 µM) | > 400 µg/mL | 0.48 µg/mL (≈ 1.63 µM) | – | 20 µg/mL (≈ 67.7 µM) | – | > 400 µg/mL | – | > 400 µg/mL | 300 µg/mL (≈ 1020 µM) | – | – | 300 µg/mL (≈ 1020 µM) | 20 µg/mL (≈ 67.7 µM) | 2 µg/mL (≈ 6.77 µM) | > 400 µg/mL | MIC (Cell line [35]): 20 µg/mL (≈ 67.7 µM); MIC (Cell line [36]): > 50 µg/mL
O=c1[nH]c(=O)n(C2O[C@H](CO)[C@@H](O)[C@@H]2O)cc1-c1ccc(Cl)s1 (stereo partly specified) | 300 µg/mL (≈ 832 µM) | 37 µg/mL (≈ 103 µM) | > 400 µg/mL | 0.08 µg/mL (≈ 0.222 µM) | 30 µg/mL (≈ 83.2 µM) | 0.15 µg/mL (≈ 0.416 µM) | > 400 µg/mL | > 150 µg/mL | > 50 µg/mL | > 400 µg/mL | > 400 µg/mL | 70 µg/mL (≈ 194 µM) | 60 µg/mL (≈ 166 µM) | 150 µg/mL (≈ 416 µM) | 0.05 µg/mL (≈ 0.139 µM) | 0.015 µg/mL (≈ 0.0416 µM) | 150 µg/mL (≈ 416 µM) | –
